# hERG protect: hERG rescue from dofetilide block, primary screen, cell-based, CHO-hERG, FluxOR thallium flux, dofetilide IC70; dofetilide IC70 present; activation (rescue from dofetilide block), less the hit threshold, % at 10 µM; hit rate 0.51% among 310,000; AID 1511, 2009;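 active means activation above the mean of controls blocked by dofetilide plus 5 SD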;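 further: thallium influx through hERG after potassium depolarization seen as dye fluorescence rise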
# KCNK3 inh: human KCNK3 channel inhibitors, primary screen, CHO cells, FluxOR thallium flux, B-score; AID 602410, 2012; FluxOR fluorescence; stronger effect = lower value; hit rate 0.84% among 340,000; B-score at 10 µM; Potassium channel subfamily K member 3 (Homo sapiens), O14649;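 active means B-score under library mean minus 4 SD, starting fluorescence ratio at most library mean plus 5 SD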;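 further: more negative B-score means stronger inhibition of thallium flux through KCNK3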
# KCNQ1 inh: inhibitors of human KCNQ1 channel, primary screen, cell-based, thallium flux, high-throughput; B-score at 10 µM; CHO-K1 KCNQ1, FluxOR thallium flux fluorescence; stronger effect = higher value; hit rate 1.3% among 310,000; Potassium voltage-gated channel subfamily KQT member 1 (Homo sapiens), P51787; AID 2642, 2010;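 active means compounds whose thallium flux B-score, printed positive for inhibition, exceeds three library SD while starting fluorescence stays within three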;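 further: channel opened by potassium depolarization with thallium stimulus after 20 min compound exposure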
# KCNQ1 act: potentiators or activators of KCNQ1 channel, primary screen, cell-based, thallium flux, high-throughput; hit rate 0.35% among 310,000; Potassium voltage-gated channel subfamily KQT member 1 (Homo sapiens), P51787; CHO-K1 KCNQ1, thallium flux FluxOR fluorescence; stronger effect = higher value; B-score at 10 µM;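 active means fluorescence ratio B-score, a plate-corrected score, at least three library SD, with initial intensity B-score within 5 SD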
#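 assay system = CHO-K1 cells stably expressing KCNQ1 | medium = assay buffer, equal DMSO in all wells | timing = 37 °C overnight plating, 90-min dark dye load, 20-min compound pretreatment | measured by = kinetic FluxOR thallium fluorescence, 10-s 1-Hz baseline, 110-s post-stimulus read | measure = fluorescence change relative to baseline, converted to B score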
# KCNK9 inh: KCNK9 potassium channel inhibitors, primary screen, HEK293 cells, thallium flux. FluxOR thallium flux fluorescence; stronger effect = lower value. B-score at 10 µM. hit rate 1.2% among 310,000;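 active means ratio B-score over 3 SD below the library mean, with starting fluorescence within 5 SD of its mean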;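 further: negative B-score means less thallium flux so channel inhibition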
# Target sequence (Q9NPC2 whole entry, looked up): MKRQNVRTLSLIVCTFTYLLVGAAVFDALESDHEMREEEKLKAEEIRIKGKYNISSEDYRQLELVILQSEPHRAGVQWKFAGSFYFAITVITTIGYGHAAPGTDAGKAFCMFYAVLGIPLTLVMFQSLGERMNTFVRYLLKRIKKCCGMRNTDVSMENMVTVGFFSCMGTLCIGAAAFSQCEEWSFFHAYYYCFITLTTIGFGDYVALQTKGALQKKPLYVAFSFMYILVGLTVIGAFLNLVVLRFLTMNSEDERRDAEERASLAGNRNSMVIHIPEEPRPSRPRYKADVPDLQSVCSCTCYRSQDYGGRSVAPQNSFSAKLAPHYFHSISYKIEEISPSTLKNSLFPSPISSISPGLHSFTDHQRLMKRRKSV
# * marks the source's active call; other numbers are inactive results; i = inactive; / = no result given. Compounds with a hit are over-represented: about 3.1% of the library has one in this group of screens.
SMILES,hERG protect,KCNK3 inh,KCNQ1 inh,KCNQ1 act,KCNK9 inh
CC(C)Cc1ccc(C(C)C(=O)Nc2ccc(O)cc2)cc1 (configuration not stated),-11,i,i,10*,i
COn1c(-c2ccccc2)nc2ncccc21,-4,i,i,i,i
COCc1nc2oc3ccccc3c(=O)c2cc1C(=O)OC,-6,i,i,i,i
O=C(C1CCCCC1)N1CCCC(c2nc3c(nnn3Cc3ccccc3)c(=O)[nH]2)C1 (configuration not stated),-16,i,i,i,i
Fc1ccccc1N1CCN(c2nc(-c3cccs3)nc3ccccc23)CC1,-16,i,i,i,-7.6*
CCC(=O)Oc1c(S(=O)(=O)c2ccc(C)cc2)c(C)nn1C(C)(C)C,/,i,/,/,/
CC1Oc2ccccc2N(CC(=O)N2CCCCCC2)C1=O (configuration not stated),2,i,i,22*,i
S=c1nc(-c2ccccc2)n(-c2ccccc2)[nH]1,-7,i,i,i,i
CN(C(=O)c1cccc(NC(=O)Cc2cccc(NC(=O)C3CCN(C(=O)c4ccccc4)CC3)c2)c1)C1CC1,/,i,/,/,/
O=C(NCc1cccnc1)Nc1cccc(F)c1,-8,i,i,i,-7.8*
Cc1c(C(=O)N2CCN(c3ccccc3)CC2)oc2c(Cl)cccc12,/,-9.9*,/,/,/
O=C(CN1C(=O)CCSc2ccc(S(=O)(=O)N3CCOCC3)cc21)Nc1cccc(F)c1,-17,i,i,i,i
COc1ccccc1NS(=O)(=O)c1ccc(C(=O)NCC(c2ccc(F)cc2)N2CCOCC2)cc1 (configuration not stated),/,i,/,/,/
C=CCSC1=C(C#N)C(c2ccccc2Cl)C(C(=O)c2cccs2)C(O)(C(F)(F)F)N1 (configuration not stated),-12,i,10*,i,i
COc1ccc(C(=O)NNC(=S)NC(=O)c2cc(-c3ccccc3)nc3ccccc23)cc1,-9,i,i,9*,i
C=CCN(C(C(=O)OC)C(C)C)S(=O)(=O)CCNCc1ccccc1 (configuration not stated),/,i,/,/,/
Cc1ccc(-c2nc(CSCC(=O)N3CCN(c4ccccn4)CC3)c(C)o2)cc1,-18,-8.9*,i,i,i
COc1ccc(C2NC(c3ccc(OC)c(OC)c3OC)C(C)C(=O)C2C)c(OC)c1OC (configuration not stated),-2,i,i,10*,i
COc1ccc(-c2nn(-c3ccccc3)cc2/C=N/NC(=O)c2ccc(Br)o2)cc1,-14,-9.6*,11*,i,-6.7*
COc1ccc(Cl)cc1NC(=O)C(C)N(C)Cc1ccc(C(F)(F)F)cc1 (configuration not stated),-17,i,i,i,-7.4*
O=C1CCC(/C=C/c2ccccc2)=NN1Cc1ccccc1,-8,i,i,i,i
Cc1sc2nc(CN3CCOCC3)[nH]c(=S)c2c1C,52*,i,i,43*,i
CCOC(=O)c1sc(NC(=O)C2CC(=O)N(c3ccccc3OC)C2)nc1C (configuration not stated),/,i,/,/,/
CNCCNC[C@H](Cc1cccc2ccccc12)NCCc1ccccc1,/,i,/,/,/
CCN(C[C@H]1N[C@@](Cc2ccccc2)(C(=O)OC)[C@H]2C(=O)N(C)C(=O)[C@@H]12)S(=O)(=O)c1ccc(OC)cc1,/,i,/,/,/
SMILES,hERG protect,KCNK3 inh,KCNQ1 inh,KCNQ1 act,KCNK9 inh
CC(C)(C)C(=O)NCCCc1nc2ccccc2n1CCCOc1ccc(Cl)cc1,-10,i,i,i,-7.3*
CC(=O)N(\C=C/C=C/C=C1\Sc2ccccc2C1=O)c1ccccc1,-13,i,7*,i,i
O=C(COc1ccc2ccccc2c1Br)Nc1ccncc1,-4,i,i,i,i
Cc1ccc(CNC(=O)Nc2ccc(OC(F)(F)F)cc2)n1C,-5,i,i,i,i
O=C1CC[C@@]23CCCN2C(=O)CCCC3C1 (some centres not stated),/,i,/,/,/
Cc1ccc(C(CNS(=O)(=O)c2ccc(F)cc2C)N2CCN(C)CC2)cc1 (configuration not stated),-14,i,i,i,i
Cc1cc(NC(=O)C(C)SCC(=O)Nc2ccc(Br)cc2Br)no1 (configuration not stated),-14,i,i,i,i
COc1ccccc1NC(=O)CSc1nc2ccccc2cc1Cc1ccccc1,-8,i,i,i,-7.9*
Clc1ccc2c(c1)Nc1ccccc1CC2,-1,i,i,i,i
C=CCNC(=S)Nc1sc2c(c1C(=O)OCC)CCN(C(=O)OCC)C2,-9,i,i,i,i
O=C(Nc1ccc(N2CCOCC2)cc1N1CCOCC1)c1cccc([N+](=O)[O-])c1,-9,i,i,i,i
CCOC(=O)c1c(NC(=O)C(C)NCc2ccco2)sc2c1CCC(C)C2 (configuration not stated),-11,i,6*,i,i
COc1ccc(CCNC(=O)CC2SC(=NCc3ccccc3OC)NC2=O)cc1 (configuration not stated),4.9*,i,i,i,i
CC(Sc1nc2sc3c(c2c(=O)n1-c1ccccc1)CCCC3)C(=O)O (configuration not stated),-12,i,i,i,i
Clc1ccc(-c2nc3ccccn3c2CN2CCOCC2)cc1,-11,i,i,i,i
O=C(Nc1cccc(Cl)c1)NC1CC2CCC1C2 (configuration not stated),1,i,i,i,i
O=c1cc(CSc2nc(NCc3ccc(Cl)cc3)c3ccccc3n2)nc2ccc(Cl)cn12,/,i,/,/,/
Clc1ccc(-[n+]2c(-c3cccc(Br)c3)[nH]c3nc4ccccc4nc32)cc1,-11,i,10*,i,i
CCOc1ccc(S(=O)(=O)NCc2ccncc2)cc1,-8,i,i,i,i
CC(C)CC(=O)N1CCN(C(=O)c2ccc(-c3ccccc3)cc2)CC1,-4,i,i,i,i
N=c1oc2cc(O)ccc2cc1C(=O)Nc1ccc(Br)cc1,-5,i,8*,i,i
CC1=Nc2ccccc2N=C(NC(=O)c2ccccc2)C1c1ccc(Cl)cc1 (configuration not stated),-3,i,12*,i,i
CCCN(CCC)S(=O)(=O)c1ccc(C(=O)OCCN2C(=O)c3cccc4c(N5CCOCC5)ccc(c34)C2=O)cc1,-18,i,10*,i,i
O=C(NC(=S)Nc1cc(C(F)(F)F)ccc1Cl)c1ccccc1,4.7*,i,i,i,i
CCOC(=O)c1cc2cc(OCc3ccccc3)ccc2nc1C,-2,i,i,i,i
CC(=O)O[C@@H]1[C@@H](O)[C@@H](O)[C@H](Oc2c(-c3ccc(O)cc3)oc3c(CC=C(C)C)c(O)cc(O)c3c2=O)O[C@H]1C,-38,/,6*,i,i
Cn1nc(C(F)(F)F)cc1-c1ccc(/C=C(\C#N)C(=O)c2ccccc2)s1,-4,i,8*,i,i

# Screens from PubChem.
